Measured values as given in ChEMBL document CHEMBL1125034, “Design and synthesis of 4H-3,1-benzoxazin-4-ones as potent alternate substrate inhibitors of human leukocyte elastase” (J Med Chem, 1990).

Columns and labels:
Neutrophil elastase = target: T1, Neutrophil elastase (Homo sapiens, UniProt P08246); experiment: Inhibition of human leukocyte elastase
T1 sequence (P08246 whole entry): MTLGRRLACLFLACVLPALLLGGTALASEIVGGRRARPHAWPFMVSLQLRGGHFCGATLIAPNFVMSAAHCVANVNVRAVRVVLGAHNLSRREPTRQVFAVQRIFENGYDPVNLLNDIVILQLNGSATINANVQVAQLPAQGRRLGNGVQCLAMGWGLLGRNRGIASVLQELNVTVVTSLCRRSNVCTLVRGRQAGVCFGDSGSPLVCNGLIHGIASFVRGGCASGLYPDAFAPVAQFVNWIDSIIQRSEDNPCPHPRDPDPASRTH

[1] = Alkaline hydrolysis rate of the compound; assay type: ADME
Method in brief: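 Alkaline hydrolysis rate constants measured at several pH values at 25 °C. Loss of the long-wavelength UV chromophore (λmax typically 300-345 nm) was followed by spectrophotometer.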

[2] = Partition coefficient (logD7.4); assay type: physicochemical; conditions: octanol/water, pH 7.4

Structure (SMILES)	Ki (Neutrophil elastase) [nM]	Log kOH- [1]	logD [2]
Cc1cccc2nc(NCC(C)(C)C)oc(=O)c12	240		
CCC(C)(C)Nc1nc2ccccc2c(=O)o1	155		
Nc1nc2ccccc2c(=O)o1		0.53	
COc1cc2nc(OCc3ccccc3)oc(=O)c2cc1OC	933	0.97	
Cc1cccc2ncoc(=O)c12	219	1.38	
O=c1oc(N2CCCC2)nc2ccccc12	1910	0.97	
CCNc1ccc2c(=O)oc(NC(C)C)nc2c1	692		2.4
CCNc1nc2ccccc2c(=O)o1	52.5		
COC(=O)[C@@H](CC(C)C)NC(=O)[C@@H](CC(C)C)Nc1nc2cc(C)cc(C)c2c(=O)o1	102		
CCOc1nc2c(C)ccc(C)c2c(=O)o1	0.0955		
CCN(CC)c1nc2c(C)ccc(C)c2c(=O)o1	105		
COC(=O)[C@@H](NC(=O)[C@H](C)Nc1nc2ccccc2c(=O)o1)C(C)C	182		
CCCCN(C(C)=O)c1nc2ccccc2c(=O)o1	10	2.48	
CCOc1nc2cc(OC)cc(C)c2c(=O)o1	0.398		
CCCCN(CCCC)c1nc2cccc(CC)c2c(=O)o1	178		
O=c1oc(N2CCCCC2)nc2ccccc12	646		3
CNc1nc2c(C)cccc2c(=O)o1	97700		
CCCCN(CCCC)c1nc2cccc(C)c2c(=O)o1	363		
O=c1oc(C(F)(F)C(F)(F)C(F)(F)F)nc2ccccc12	91.2	3.27	
CCOc1nc2cc(N)ccc2c(=O)o1	5.75	0.2	
CCSc1nc2ccc(C)cc2c(=O)o1	170	1.95	
CC(C)[C@H](NC(=O)C1CCCN1c1nc2ccccc2c(=O)o1)C(N)=O (stereo partly drawn)	468		
O=c1oc(-c2ccco2)nc2ccccc12	1780	1.94	

Structure (SMILES)	Ki (Neutrophil elastase) [nM]	Log kOH- [1]	logD [2]
CCCc1nc2ccccc2c(=O)o1	2880		
CCSc1nc2cc3ccccc3cc2c(=O)o1	72.4	2.54	
Cc1cccc2nc(NCCC(C)C)oc(=O)c12	1550		
COc1cccc2nc(C)oc(=O)c12	14500	0.83	
Nc1cccc(CNc2nc3ccccc3c(=O)o2)c1	1580	1.18	
O=c1oc(OCc2ccccc2)nc2ccccc12	56.2	1.99	
CCN(CC)c1ccc2c(=O)oc(NC(C)C)nc2c1	5500	-0.99	
C[C@H](NC(=O)[C@@H]1CCCN1c1nc2ccccc2c(=O)o1)C(N)=O	234		
CC(C)Nc1nc2cc(N)ccc2c(=O)o1	776	-0.46	
COc1cc2nc(SC/C=C/c3ccccc3)oc(=O)c2cc1OC	6920		
CCc1cccc2nc(NC(C)C)oc(=O)c12		0.31	
CCC(C)Nc1nc2ccccc2c(=O)o1 (stereo not drawn)	43.7	0.92	
CCCCNc1nc2cccc(C)c2c(=O)o1		0.41	
O=c1oc(CBr)nc2ccccc12	955	2.06	
O=c1oc(-c2cccc([N+](=O)[O-])c2)nc2ccccc12	4370	1.82	
CCc1cccc2nc(N(C(C)C)C(C)C)oc(=O)c12	70.8		
Cc1cccc2nc(NC3CCCC3)oc(=O)c12	200		
CCc1cccc2nc(N[C@@H](CC(C)C)C(=O)OC)oc(=O)c12	12	0.48	
CCc1cc(OC)cc2nc(NC(C)C)oc(=O)c12	11	-0.6	
Cc1cccc2nc(CBr)oc(=O)c12	151	1.58	
CCc1cccc2nc(N)oc(=O)c12		-0.08	
CN(C)c1ccc(CNc2nc3ccccc3c(=O)o2)cc1	2000	1.81	
CCCNc1nc2ccccc2c(=O)o1			2.4

Structure (SMILES)	Ki (Neutrophil elastase) [nM]	Log kOH- [1]	logD [2]
CCSc1nc2cccc(CC)c2c(=O)o1		1.37	
CC(=O)N(C)c1nc2ccccc2c(=O)o1	5.75	2.57	
CCOC(=O)Nc1ccc2c(=O)oc(OCC)nc2c1	17.8	1.46	
COC(=O)[C@H](CC(C)C)NC(=O)[C@H](CC(C)C)Nc1nc2cc(C)cc(C)c2c(=O)o1	39.8		
Cc1ccc(C)c2c(=O)oc(NC(C)C)nc12	6.61	0.2	
O=c1oc(SCc2ccccc2)nc2cc3ccccc3cc12	257		
Cc1nc2cccc(C)c2c(=O)o1	1000	0.85	
CCOc1nc2ccccc2c(=O)o1	6.46	1.91	
CCSc1nc2cc(CC)ccc2c(=O)o1	20.9	1.66	
Cc1ccc2nc(C(F)(F)F)oc(=O)c2c1	513	3.23	
CC(C)Sc1nc2ccccc2c(=O)o1	7.76		
CCCCCCCCNc1nc2ccccc2c(=O)o1	31600	0.03	
Cc1cccc2c(=O)oc(SCc3ccccc3)nc12	110		
CCOc1nc2cccc(CBr)c2c(=O)o1	0.0676	1.93	
COc1cc2nc(SCc3c[nH]c4ccccc34)oc(=O)c2cc1OC	12900		
CCOc1nc2cccc(CC)c2c(=O)o1	0.0427	1.17	
CCSc1nc2ccc(N(C)C)cc2c(=O)o1	339	1.76	
CCOc1nc2cccc(C(C)C)c2c(=O)o1	0.0708	0.96	
COc1nc2cccc(C)c2c(=O)o1	10		
Cc1cccc2nc(Nc3ccccc3)oc(=O)c12	110		
CCc1cccc2nc(C)oc(=O)c12	120	0.73	
CSc1nc2ccccc2c(=O)o1	20.9	2.16	
C[C@H](N)C(=O)c1nc2ccccc2c(=O)o1	759	1.76	

Structure (SMILES)	Ki (Neutrophil elastase) [nM]	Log kOH- [1]	logD [2]
Cc1cccc2c(=O)oc(NC(C)C)nc12	589	0.69	
CCCCNc1nc2c(C)cccc2c(=O)o1	407	0.86	
CC(C)(C)c1nc2ccccc2c(=O)o1	8910	1.38	
Cc1cccc2nc(N(C(C)C)C(C)C)oc(=O)c12	398		
Cc1cccc2nc(N)oc(=O)c12		-0.05	
CCOC(=O)C(Cc1ccccc1)Nc1nc2ccccc2c(=O)o1 (stereo not drawn)	1200		
CCc1cc(N(C)C)cc2nc(NC(C)C)oc(=O)c12	110	-1.88	
CCOC(=O)CSc1nc2ccccc2c(=O)o1	72.4	2.93	
CCOC(=O)CNc1nc2ccccc2c(=O)o1	64600	1.4	
CCCOc1cc(CC)c2c(=O)oc(NC(C)C)nc2c1	21.4		
CC(C)COc1nc2ccccc2c(=O)o1	11.5	1.83	
CCOc1nc2cccc(C)c2c(=O)o1	0.115	1.31	
O=c1oc(Cc2ccccc2)nc2ccccc12	3630		
CC(C)COC(=O)N(C)c1nc2ccccc2c(=O)o1	2.69	2.21	
COc1cc2nc(C)oc(=O)c2cc1OC	832000	0.53	
COc1cccc2nc(C(F)(F)F)oc(=O)c12	417	3.54	
Cc1cccc2c(=O)oc(NCc3ccccc3)nc12	2000	0.92	
O=c1oc(N2CCOCC2)nc2ccccc12	708	1.5	
CCN(CC)c1nc2ccccc2c(=O)o1	372		
O=c1oc(C(F)(F)C(F)(F)F)nc2ccccc12	110		
Cc1ccccc1CNc1nc2ccccc2c(=O)o1	2820	1.01	
CCCCCNc1nc2cccc(C)c2c(=O)o1	3390		
